Experimental findings from ChEMBL document CHEMBL3779845, “Synthesis and antitumor activity evaluation of a novel combi-nitrosourea prodrug: Designed to release a DNA cross-linking agent and an inhibitor of O(6)-alkylguanine-DNA alkyltransferase” (Bioorg Med Chem, 2016) are described below.

A short description of data set [1]: Drug level in PBS treated with 3-(3-(((2-Amino-9H-purin-6-yl)oxy)methyl)benzyl)-1-(2-chloroethyl)-1-nitrosourea by HPLC-UV analysis. The note with it: buffer. It is filed as physicochemical. In a few lines: (§1)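 Stock dissolved in minimal DMSO, diluted into PBS (pH 7.4) or MEM-EBSS containing 10% FBS plus penicillin/streptomycin to 0.1 mM final. Incubated at 37 °C, with aliquots taken at set times over 8 h and frozen. Medium samples were deproteinized with an equal volume of acetonitrile and centrifuged. Analysis by HPLC-UV on C18, eluting 50% 50 mM ammonium acetate pH 4.5 / 50% methanol at 1.0 mL/min.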

Data set [2] is described as follows: Drug level in MEM-EBSS treated with 3-(3-(((2-Amino-9H-purin-6-yl)oxy)methyl)benzyl)-1-(2-chloroethyl)-1-nitrosourea by HPLC-UV analysis. Type of data set: physicochemical. In outline:
as §1

A short description of data set [3]: Cytotoxicity against human SF126 cells expressing low level of AGT assessed as cell death after 24 hrs by CCK8 assay. Type of data set: functional, SF-126. In outline:
(§2)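 Glioma cells kept in MEM-EBSS with 10% FBS, 37 °C, 5% CO2. Seeded 5000 cells/well, grown 24 h, then 24 h drug exposure over a range of concentrations. Read-out: CCK8 (10%, 3 h), A450. Survival % = (A_drug−A_blank)/(A_control−A_blank)×100. Mean ± SD of at least three independent experiments. DMSO or ethanol vehicle kept below 0.1%.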

Data set [4] is described as follows: Cytotoxicity against human SF-767 cells expressing high level of AGT assessed as cell death after 24 hrs by CCK8 assay. Type of data set: functional. In outline:
as §2

Data set [5] can be described thus: Cytotoxicity against human SF763 cells expressing high level of AGT assessed as cell death after 24 hrs by CCK8 assay. Type of data set: functional. In outline: as §2
A short description of data set [6]: Retention time of the compound in PBS/MEM-EBSS treated with 3-(3-(((2-Amino-9H-purin-6-yl)oxy)methyl)benzyl)-1-(2-chloroethyl)-1-nitrosourea by HPLC-UV analysis. It is filed as physicochemical. The conditions noted are these: buffer. In outline: as §1
Data set [7] is described as follows: Cytotoxicity against human SF126 cells expressing low level of AGT assessed as cell survival after 24 hrs by CCK8 assay. It is filed as functional, cell-based. The conditions noted are these: SF-126, 24 h. In outline:
as §2

The nature of data set [8]: Cytotoxicity against human SF126 cells expressing low level of AGT assessed as cell survival after 24 hrs by CCK8 assay in presence of O6-BG. It is filed as functional, cell-based. The conditions noted are these: SF-126, 24 h. In a few lines: (§3)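 Cells were seeded at 5000 cells/well and grown 24 h. They were pretreated 2 h with O6-BG at 20 µM final, then switched to fresh medium holding ACNU or BCNU at various concentrations for 24 h. Read-out: CCK8 (10%, 3 h), absorbance 450 nm. Survival expressed relative to untreated cells after blank subtraction. Mean ± SD, ≥3 independent experiments.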

Data set [9] can be described thus: Cytotoxicity against human SF763 cells expressing high level of AGT assessed as cell survival after 24 hrs by CCK8 assay. The conditions noted are these: SF763, 24 h. It is filed as functional, cell-based. In a few lines:
as §2

Data set [10] in a line: Cytotoxicity against human SF763 cells expressing high level of AGT assessed as cell survival after 24 hrs by CCK8 assay in presence of O6-BG. Type of data set: functional, cell-based. The note with it: SF763, 24 h. In outline:
as §3

Data set [11] deals with Calf thymus DNA. As to the kind of experiment: Induction of dG-dC cross linking in calf thymus DNA assessed as level of dG-dC cross link per mg of DNA at 0.1 mM after 12 hrs by HPLC-ESI-MS/MS analysis. Type of data set: nucleic-acid assay. The note with it: Bos taurus. In a few lines:
(§4)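 CT DNA at 1 mg/mL in buffer (10 mM Tris, 50 mM NaCl, 50 mM Na2HPO4, pH 7.4) was given the compound from a DMSO solution and incubated 12 h at 37 °C. DNA was ethanol-precipitated and digested (DNase I, S1 nuclease, alkaline phosphatase, phosphodiesterase I), with 15N3-dG-dC internal standard at 9.6 nM final. Quantitation by isotope-dilution HPLC-ESI-MS/MS in positive SRM mode. Results given as fmol/mg DNA, mean ± SD of triplicates.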

Data set [12] has as its system Calf thymus DNA. Description: Induction of dG-dC cross linking in calf thymus DNA assessed as level of dG-dC cross link per mg of DNA at 0.2 mM after 12 hrs by HPLC-ESI-MS/MS analysis. It is filed as nucleic-acid assay. The note with it: Bos taurus. In outline:
as §4

The subject of data set [13] is Calf thymus DNA. Description: Induction of dG-dC cross linking in calf thymus DNA assessed as level of dG-dC cross link per mg of DNA at 0.4 mM after 12 hrs by HPLC-ESI-MS/MS analysis. Type of data set: nucleic-acid assay. The note with it: Bos taurus. In a few lines: as §4
Data set [14] is described as follows: Induction of dG-dC cross linking in human SF763 cells expressing high level of AGT assessed as level of dG-dC cross link per mg of DNA at 0.1 mM after 12 hrs by HPLC-ESI-MS/MS analysis. It is filed as functional. In outline: (§5)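 SF763 glioma cells (mer+, 119 fmol AGT/10^6 cells) in MEM-EBSS/10% FBS were grown to about 90% confluence and exposed for 12 h. DNA was isolated by proteinase K/RNase/phenol-chloroform, then digested with four enzymes and spiked with 15N3-dG-dC. Isotope-dilution HPLC-ESI-MS/MS; dG-dC given as fmol per mg DNA, with DNA estimated from dGuo content. Mean ± SD of triplicates.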

Data set [15] in a line: Induction of dG-dC cross linking in human SF763 cells expressing high level of AGT assessed as level of dG-dC cross link per mg of DNA at 0.2 mM after 12 hrs by HPLC-ESI-MS/MS analysis. It is filed as functional. In a few lines: as §5
Data set [16] in a line: Induction of dG-dC cross linking in human SF763 cells expressing high level of AGT assessed as level of dG-dC cross link per mg of DNA at 0.4 mM after 12 hrs by HPLC-ESI-MS/MS analysis. It is filed as functional. In outline:
as §5

The nature of data set [17]: Cytotoxicity against human SF-767 cells expressing moderate level of AGT assessed as cell survival after 24 hrs by CCK8 assay. The note with it: SF767, 24 h.
Data set [18] is described as follows: Cytotoxicity against human SF-767 cells expressing moderate level of AGT assessed as cell survival after 24 hrs by CCK8 assay in presence of O6-BG. The conditions noted are these: SF767, 24 h.
Data set [19] can be described thus: Half life of compound in serum containing medium. Type of data set: ADME. In a few lines: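 Compound at 0.1 mM final (from DMSO stock) in MEM-EBSS with 10% FBS, penicillin/streptomycin, incubated 37 °C up to 8 h. Aliquots precipitated with equal volume acetonitrile, centrifuged, supernatant run on HPLC-UV. C18 column, 50% 50 mM ammonium acetate pH 4.5 / 50% methanol, 1.0 mL/min. Half-life read from degradation curve.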

Data set [20] in a line: Half life of compound in MEM-EBSS by HPLC-UV analysis in presence of 10% fetal bovine serum. The note with it: cattle, MEM-EBSS with 10% fetal bovine serum. Type of data set: physicochemical. In a few lines:
as §1

For data set [21], the system named is SF-126. Description: Potency index, ratio IC50 of ACNU to ratio IC50 of compound for human SF126 cells expressing low level of AGT. It is filed as functional.
Data set [22] is described as follows: Retention time of the compound in PBS/MEM-EBSS by HPLC-UV analysis. Type of data set: physicochemical. The conditions noted are these: buffer. In a few lines:
as §1

Data set [23] concerns Calf thymus DNA. Description: Induction of dG-dC cross linking in calf thymus DNA after 12 hrs by HPLC-ESI-MS/MS analysis. It is filed as nucleic-acid assay. The conditions noted are these: Bos taurus. In a few lines:
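Calf thymus DNA at 1 mg/mL in buffer (10 mM Tris, 50 mM NaCl, 50 mM Na2HPO4, pH 7.4) was treated with 0.1, 0.2 or 0.4 mM final for 12 h at 37 °C, then ethanol-precipitated. Digestion with DNase I, S1 nuclease, CIAP and phosphodiesterase I, spiked with 15N3-dG-dC internal standard. Isotope-dilution HPLC-ESI-MS/MS (SRM, positive mode), reported as fmol/mg DNA, mean ± SD of triplicates.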

Data set [24] is described as follows: Half life of compound in PBS by HPLC-UV analysis.

As to `NCc1cccc(COc2nc(N)nc3nc[nH]c23)c1`, the Drug metabolism entry in data set [1] and in data set [2] was “metabolite_detected” each time. Also, the mortality in data set [3], in [4] and in data set [5] was below 3% in each case. Moreover, in data set [6], the Retention_time is recorded as 13.85 min.

In the case of `Cc1ncc(CNC(=O)N(CCCl)N=O)c(N)n1` [NIMUSTINE], the half-inhibitory concentration (IC50) is 320 µM in [7]; 310 µM in [8]; above 1000 µM in [9]; 1000 µM in data set [10]; 500 µM in [17]; 400 µM in [18]. The Activity is 8750 fmol in data set [11]; 16800 fmol in [12]; 34900 fmol in data set [13]; 172 fmol in data set [14]; 447 fmol in data set [15]; 568 fmol in [16].

Regarding `O=NN(CCCl)C(=O)NCCCl` [CARMUSTINE], the half-life in [19] was 15 min. For the same compound, the IC50 in data set [7] was found to be 20 µM; in data set [8], 25 µM; in [9] it was 100 µM; in data set [10] it was 55 µM; in data set [17], 45 µM; in data set [18] it was 30 µM. Besides, the Activity came out at 6160 fmol in [11]; 13600 fmol in data set [12]; 24300 fmol in [13]; 145 fmol in data set [14]; 224 fmol in data set [15]; 342 fmol in data set [16].

As to `Nc1nc(OCc2cccc(CNC(=O)N(CCCl)N=O)c2)c2nc[nH]c2n1`, the half-life in data set [20] is 18 min; in data set [24], 30 min. In addition, the IC50 came to 50 µM in data set [7], 35 µM in data set [9] and 25 µM in data set [17]. Besides, in [21], the “Ratio IC50” value is recorded as above 6. The Activity in data set [11] was determined as 3880 fmol; in data set [12], 6100 fmol; in data set [13] it was 10300 fmol; in data set [14], 267 fmol; in [15], 713 fmol; in data set [16], 787 fmol. For the same compound, the Activity result in [23] is “Dose-dependent effect”. The compound also displayed a Retention_time in data set [22] of 23.93 min.

On to `Nc1nc(OCc2cccc(CN=C=O)c2)c2nc[nH]c2n1`, for which the Drug metabolism entry in data set [1] and in data set [2] was “metabolite_detected” in each case. In [6], this compound had a Retention_time of 16.25 min.
